Reference: the array DNA melting data of Ke et al. (doi:10.1101/2024.01.08.574731)

Legend:
[1] = folding enthalpy; higher = less favourable; fluorescence melt of hairpins on a sequencing array, two-state fit; settings: sodium 0.088 M
Summary of the method: (§1)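 Hairpins were imaged by Cy3 fluorescence on a sequenced MiSeq flow cell with annealed Cy3 and quencher oligos, in 50 mM Na-HEPES pH 8.0, 25 mM NaCl, in 2.5 °C steps up to 60 °C. Bootstrapped two-state fits of normalised signals gave melting temperature and folding enthalpy. Four replicates were combined by inverse variance, and fitted temperatures were raised by 9.35 °C to match UV melts.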

[2] = melting temperature; fluorescence melt of hairpins on a sequencing array, two-state fit, raised by 9.35 °C to match UV melts; settings: sodium 0.088 M
Summary of the method: as §1

Sequence | folding enthalpy [1] | Tm [2]
GTAGGAGGAAACTCTTAC (((.(((....))).))) | -74.4 kJ/mol | 34.8 °C
GTAGGCACGAAAGTGTAC (((..(((....)))))) | -57.1 kJ/mol | 29.8 °C
GTAGGCCGAAAGGCTTAC (((.(((....))).))) | -88.7 kJ/mol | 55.4 °C
GTAGGCGAAAGCCACTAC ((((((....)))..))) | -49.6 kJ/mol | 47.3 °C
GTAGGCGAAAGCCTATAC ((((((....)))..))) | -40 kJ/mol | 45.2 °C
GTAGGCGGAAACACCTAC (((((.(....).))))) | -108 kJ/mol | 44.5 °C
GTAGGCGGAAACGCCTGC (.(((((....))))).) | -77.8 kJ/mol | 56.7 °C
GTAGGCTCGAAAGAGTAC (((..(((....)))))) | -44.1 kJ/mol | 29.2 °C
GTAGGGCGAAAGCCATAC (((.(((....))).))) | -92.9 kJ/mol | 55.6 °C
GTAGGTGGAAACACCCAC ((.((((....)))).)) | -54.7 kJ/mol | 34.7 °C
GTAGGTGGAAACACTTAC (((.(((....))).))) | -119 kJ/mol | 39.5 °C
GTAGGTGGAAACATCTGC (.((.((....)).)).) | -77.2 kJ/mol | 30 °C
GTAGTAGGAAACCACTAC (((((.(....).))))) | -121 kJ/mol | 35 °C
GTAGTAGGAAACTATTAC (((.(((....))).))) | -74.1 kJ/mol | 29.9 °C
GTAGTCGAAAGACATAC ((((((....))).))) | -67.9 kJ/mol | 35.2 °C
GTAGTCGAAAGACGTAC ((((((....))).))) | -79.8 kJ/mol | 47.6 °C
GTAGTGCCGAAAGGCTAC (((..(((....)))))) | -39.3 kJ/mol | 36.2 °C
GTAGTTGAAAAACTAC ((((((....)))))) | -129 kJ/mol | 48.9 °C
GTAGTTGGAAACAACCAC ((.((((....)))).)) | -78.2 kJ/mol | 32.6 °C
GTATAAACGAAAGTTTAC (((..(((....)))))) | -49.3 kJ/mol | 29.4 °C
GTATACACGAAAGTGTAC (((..(((....)))))) | -40.9 kJ/mol | 31.1 °C
GTATACGAAAGTAAATAC ((((((....)))..))) | -61.8 kJ/mol | 27.7 °C
GTATACGAAAGTACATAC ((((((....)))..))) | -44.3 kJ/mol | 21.3 °C

Sequence | folding enthalpy [1] | Tm [2]
GTATACGAAAGTACGTAC ((((((....)))..))) | -58.6 kJ/mol | 26.7 °C
GTATACGCGAAAGCGTAC (((..(((....)))))) | -29.8 kJ/mol | 37.9 °C
GTATACGGAAACGTATAC (((((((....))))))) | -188 kJ/mol | 55.9 °C
GTATACTCGAAAGAGTAC (((..(((....)))))) | -48.5 kJ/mol | 35 °C
GTATAGCGAAAGCTGTAC (((.(((....))).))) | -132 kJ/mol | 51.1 °C
GTATAGGGAAACCTATAC (((((((....))))))) | -171 kJ/mol | 50.1 °C
GTATAGGGAAACTTATAC (((((.(....).))))) | -59.6 kJ/mol | 27.7 °C
GTATATACGAAAGTATAC (((..(((....)))))) | -67.5 kJ/mol | 29.6 °C
GTATATCGAAAGATTAC (((.(((....)))))) | -60.9 kJ/mol | 31 °C
GTATATGCGAAAGCATAC (((..(((....)))))) | -37.2 kJ/mol | 32.1 °C
GTATATGGAAACATATGC (.(((((....))))).) | -105 kJ/mol | 36.5 °C
GTATCACGAAAGTGCTAC (((.(((....))).))) | -95.1 kJ/mol | 41.1 °C
GTATCACGAAAGTGTAC (((.(((....)))))) | -75.9 kJ/mol | 42.6 °C
GTATCAGAAATGATAC ((((((....)))))) | -132 kJ/mol | 45.6 °C
GTATCAGGAAACCGATAC (((((.(....).))))) | -128 kJ/mol | 38.1 °C
GTATCAGGAAACTGACAC ((.((((....)))).)) | -95.1 kJ/mol | 32.1 °C
GTATCAGGAAACTGATGC (.(((((....))))).) | -104 kJ/mol | 45 °C
GTATCCGAAAGGATAC ((((((....)))))) | -147 kJ/mol | 65.8 °C
GTATCCGGAAACGGATAC (((((((....))))))) | -153 kJ/mol | 63.7 °C
GTATCCGGAAACGGGTAC (((.(((....))).))) | -177 kJ/mol | 51.3 °C
GTATCGCGAAAGCGTTAC (((.(((....))).))) | -88.8 kJ/mol | 48.4 °C
GTATCGGAAACGATAC ((((((....)))))) | -169 kJ/mol | 55.5 °C
GTATCGGGAAACCGATAC (((((((....))))))) | -177 kJ/mol | 62.2 °C

Sequence | folding enthalpy [1] | Tm [2]
GTATCGGGAAACTGATAC (((((.(....).))))) | -156 kJ/mol | 45.3 °C
GTATCTGGAAACAGATGC (.(((((....))))).) | -88.9 kJ/mol | 46.9 °C
GTATGAGGAAACTCATGC (.(((((....))))).) | -111 kJ/mol | 44.5 °C
GTATGCGAAAGCAAGTAC ((((((....)))..))) | -35.7 kJ/mol | 26.1 °C
GTATGCGAAAGCAGGTAC ((((((....)))..))) | -55.3 kJ/mol | 30 °C
GTATGCGAAAGCAGTTAC ((((((....)))..))) | -42.2 kJ/mol | 28.2 °C
GTATGCGAAAGCATCTAC ((((((....)))..))) | -47.2 kJ/mol | 40 °C
GTATGCGGAAACGCACAC ((.((((....)))).)) | -64.4 kJ/mol | 40 °C
GTATGCGGAAACGCGTAC (((.(((....))).))) | -133 kJ/mol | 55 °C
GTATGCGGAAACGTATAC ((((.((....)).)))) | -130 kJ/mol | 46.5 °C
GTATTACGAAAGTACTAC (((.(((....))).))) | -83.1 kJ/mol | 32.7 °C
GTATTAGAAATAATAC ((((((....)))))) | -93 kJ/mol | 31.9 °C
GTATTAGGAAACTGATAC ((((.((....)).)))) | -89 kJ/mol | 34.3 °C
GTATTCCGAAAGGACTAC (((.(((....))).))) | -111 kJ/mol | 38.2 °C
GTATTCCGAAAGGAGTAC (((.(((....))).))) | -153 kJ/mol | 47.5 °C
GTATTCGAAAGAAATAC ((((((....))).))) | -62.6 kJ/mol | 34 °C
GTATTCGAAAGAATTAC ((((((....))).))) | -54.5 kJ/mol | 31.4 °C
GTATTCGGAAACGAATGC (.(((((....))))).) | -122 kJ/mol | 48.6 °C
GTATTGCGAAAGCATAC (((.(((....)))))) | -51 kJ/mol | 45 °C
GTATTTGGAAACAAATGC (.(((((....))))).) | -119 kJ/mol | 39.9 °C
GTATTTGGAAACAGATAC ((((.((....)).)))) | -103 kJ/mol | 32.4 °C
GTCAAACCGAAAGGTGAC (((..(((....)))))) | -89 kJ/mol | 45.4 °C
